# From ChEMBL document CHEMBL1649165, “Activity profile in vitro of micafungin against Spanish clinical isolates of common and emerging species of yeasts and molds” (2009)
# How the values were obtained:
# Assay type in all cases: functional
# Trichosporon jirovecii = test: Antimicrobial activity against Trichosporon jirovecii by broth microdilution method; details: Cutaneotrichosporon jirovecii
# Summary of the method: (§1)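 Nonfermentative yeast clinical isolates (Rhodotorula, Trichosporon) tested by broth microdilution. The EUCAST yeast recommendations were followed strictly, with one minor modification to improve growth. MIC was read as the endpoint.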
# Aspergillus = test: Antimicrobial activity against Aspergillus spp. by broth microdilution method
# Summary of the method: (§2)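 Clinical mould isolates, tested by broth microdilution using the AFST-EUCAST reference method for filamentous fungi. For echinocandins, the endpoint was the minimum effective concentration: the lowest drug concentration giving aberrant hyphal growth, read with an inverted microscope.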
# Aspergillus fumigatus = test: Antimicrobial activity against Aspergillus fumigatus by broth microdilution method; summary of the method: as §2
# Aspergillus sclerotiorum = test: Antimicrobial activity against Aspergillus sclerotiorum by broth microdilution method; summary of the method: as §2
# Magnusiomyces capitatus = test: Antimicrobial activity against Dipodascus capitatus by broth microdilution method
# [1] = tested on: Cladophialophora bantiana; test: Antimicrobial activity against Cladophialophora bantiana by broth microdilution method; summary of the method: as §2
# Fusarium equiseti = test: Antimicrobial activity against Fusarium equiseti by broth microdilution method; summary of the method: as §2
# Lomentospora prolificans = test: Antimicrobial activity against Scedosporium prolificans by broth microdilution method
# Summary of the method: (§3)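 Filamentous fungus clinical isolates tested by the AFST-EUCAST reference broth microdilution method for moulds. For echinocandins, the endpoint was the minimum effective concentration: the lowest drug concentration giving aberrant hyphal growth, read with an inverted microscope.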
# [2] = tested on: Cryptococcus deneoformans; test: Antimicrobial activity against Cryptococcus neoformans var. neoformans by broth microdilution method
# Summary of the method: (§4)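 Clinical isolates of nonfermentative yeasts, tested by broth microdilution following EUCAST recommendations. The only change from that method was a minor modification to improve growth.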
# [3] = tested on: Kazachstania pintolopesii; test: Antimicrobial activity against Candida pintolopesii by broth microdilution method; details: Arxiozyma pintolopesii
# Summary of the method: (§5)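 Clinical isolates from human patients, tested by broth microdilution using the AFST-EUCAST reference procedure for fermentative yeasts. The MIC was read per that reference method.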
# Exophiala jeanselmei = test: Antimicrobial activity against Exophiala jeanselmei by broth microdilution method
# Candida parapsilosis = test: Antimicrobial activity against Candida parapsilosis by broth microdilution method; details: Lodderomyces parapsilosis; summary of the method: as §5
# Paecilomyces variotii = test: Antimicrobial activity against Paecilomyces variotii by broth microdilution method; summary of the method: as §3
# Debaryomyces hansenii = test: Antimicrobial activity against Candida famata by broth microdilution method; summary of the method: as §5
# Clavispora lusitaniae = test: Antimicrobial activity against Candida lusitaniae by broth microdilution method; summary of the method: as §5
# Candida orthopsilosis = test: Antimicrobial activity against Candida orthopsilosis by broth microdilution method; details: Lodderomyces orthopsilosis; summary of the method: as §5
# Trichosporon ovoides = test: Antimicrobial activity against Trichosporon ovoides by broth microdilution method; summary of the method: as §1
# Torulaspora delbrueckii = test: Antimicrobial activity against Candida coliculosa by broth microdilution method; summary of the method: as §5
# [4] = tested on: Meyerozyma guilliermondii; test: Antimicrobial activity against Candida guilliermondii by broth microdilution method; summary of the method: as §5
# Cladosporium = test: Antimicrobial activity against Cladosporium spp. by broth microdilution method; summary of the method: as §2
# Trichosporon inkin = test: Antimicrobial activity against Trichosporon inkin by broth microdilution method; summary of the method: as §1
# Trichosporon asahii = test: Antimicrobial activity against Trichosporon asahii by broth microdilution method; summary of the method: as §1
# Fusarium reticulatum = test: Antimicrobial activity against Fusarium reticulatum by broth microdilution method; summary of the method: as §3
# Acremonium sp. = test: Antimicrobial activity against Acremonium sp.by broth microdilution method; summary of the method: as §2
# [5] = tested on: Cunninghamella bertholletiae; test: Antimicrobial activity against Cunninghamella bertholletiae by broth microdilution method; summary of the method: as §2
# Diutina rugosa = test: Antimicrobial activity against Candida rugosa by broth microdilution method; summary of the method: as §5
# Papiliotrema laurentii = test: Antimicrobial activity against Cryptococcus laurentii by broth microdilution method; summary of the method: as §4
# Scytalidium hyalinum = test: Antimicrobial activity against Scytalidium hyalinum by broth microdilution method; details: Neoscytalidium hyalinum; summary of the method: as §3
# Neurospora sitophila = test: Antimicrobial activity against Chrysonilia sitophila by broth microdilution method; summary of the method: as §2
# Naganishia albida = test: Antimicrobial activity against Cryptococcus albidus by broth microdilution method; summary of the method: as §4
# Lichtheimia corymbifera = test: Antimicrobial activity against Mycocladus corymbiferus by broth microdilution method; summary of the method: as §3
# Ustilago = test: Antimicrobial activity against Ustilago spp by broth microdilution method
# Fusarium solani = test: Antimicrobial activity against Fusarium solani by broth microdilution method; summary of the method: as §3
# Rhizopus arrhizus = test: Antimicrobial activity against Rhizopus oryzae by broth microdilution method; summary of the method: as §3
# Aspergillus ustus = test: Antimicrobial activity against Aspergillus ustus by broth microdilution method; summary of the method: as §2
# [6] = Antimicrobial activity against Hormographiella aspergillata by broth microdilution method; details: Coprinopsis cinerea; summary of the method: as §3
# Geotrichum candidum = test: Antimicrobial activity against Galactomyces geotrichum by broth microdilution method
# [Candida] inconspicua = Antimicrobial activity against Candida inconspicua by broth microdilution method; details: Pichia inconspicua; summary of the method: as §5
# Coprinellus domesticus = test: Antimicrobial activity against Hormographiella verticillata by broth microdilution method; summary of the method: as §3
# Pichia kudriavzevii = test: Antimicrobial activity against Candida krusei by broth microdilution method; summary of the method: as §5
smiles,measurement,setting,value
CC[C@@H]([C@H](C)O)n1ncn(-c2ccc(N3CCN(c4ccc(OC[C@@H]5CO[C@@](Cn6cncn6)(c6ccc(F)cc6F)C5)cc4)CC3)cc2)c1=O [POSACONAZOLE],MIC50,Trichosporon jirovecii,0.25 µg/mL
same,MIC90,Trichosporon jirovecii,> 8 µg/mL
same,MIC50,Aspergillus,0.12 µg/mL
same,MIC90,Aspergillus,> 8 µg/mL
same,MIC50,Aspergillus fumigatus,0.06 µg/mL
same,MIC90,Aspergillus fumigatus,0.25 µg/mL
same,MIC50,Aspergillus sclerotiorum,0.12 µg/mL
same,MIC90,Aspergillus sclerotiorum,> 8 µg/mL
same,MIC50,Magnusiomyces capitatus,0.5 µg/mL
same,MIC90,Magnusiomyces capitatus,0.5 µg/mL
same,MIC50,[1],0.06 µg/mL
same,MIC90,[1],> 8 µg/mL
same,MIC50,Fusarium equiseti,4 µg/mL
same,MIC90,Fusarium equiseti,> 8 µg/mL
same,MIC50,Lomentospora prolificans,> 8 µg/mL
same,MIC90,Lomentospora prolificans,> 8 µg/mL
same,MIC50,[2],0.12 µg/mL
same,MIC90,[2],0.5 µg/mL
same,MIC50,[3],0.03 µg/mL
same,MIC90,[3],> 8 µg/mL
same,MIC50,Exophiala jeanselmei,0.06 µg/mL
same,MIC90,Exophiala jeanselmei,> 8 µg/mL
same,MIC50,Candida parapsilosis,0.02 µg/mL
same,MIC90,Candida parapsilosis,0.03 µg/mL
same,MIC50,Paecilomyces variotii,0.03 µg/mL
same,MIC90,Paecilomyces variotii,0.25 µg/mL
same,MIC50,Debaryomyces hansenii,0.03 µg/mL
same,MIC90,Debaryomyces hansenii,> 8 µg/mL
same,MIC50,Clavispora lusitaniae,0.02 µg/mL
same,MIC90,Clavispora lusitaniae,0.02 µg/mL
same,MIC50,Candida orthopsilosis,0.03 µg/mL
same,MIC90,Candida orthopsilosis,> 8 µg/mL
same,MIC50,Trichosporon ovoides,0.25 µg/mL
same,MIC90,Trichosporon ovoides,> 8 µg/mL
same,MIC50,Torulaspora delbrueckii,0.03 µg/mL
same,MIC90,Torulaspora delbrueckii,> 8 µg/mL
same,MIC50,[4],0.12 µg/mL
same,MIC90,[4],> 8 µg/mL
same,MIC50,Cladosporium,0.06 µg/mL
same,MIC90,Cladosporium,> 8 µg/mL
same,MIC50,Trichosporon inkin,0.06 µg/mL
same,MIC90,Trichosporon inkin,0.12 µg/mL
same,MIC50,Trichosporon asahii,0.25 µg/mL
same,MIC90,Trichosporon asahii,> 8 µg/mL
same,MIC50,Fusarium reticulatum,4 µg/mL
same,MIC90,Fusarium reticulatum,> 8 µg/mL
same,MIC50,Acremonium sp.,8 µg/mL
same,MIC90,Acremonium sp.,> 16 µg/mL
same,MIC50,[5],4 µg/mL
same,MIC90,[5],> 8 µg/mL
same,MIC50,Diutina rugosa,0.03 µg/mL
same,MIC90,Diutina rugosa,> 8 µg/mL
same,MIC50,Papiliotrema laurentii,0.25 µg/mL
same,MIC90,Papiliotrema laurentii,> 8 µg/mL
same,MIC50,Scytalidium hyalinum,0.06 µg/mL
same,MIC90,Scytalidium hyalinum,> 8 µg/mL
same,MIC50,Neurospora sitophila,4 µg/mL
same,MIC90,Neurospora sitophila,> 8 µg/mL
same,MIC50,Naganishia albida,0.25 µg/mL
same,MIC90,Naganishia albida,> 8 µg/mL
same,MIC50,Lichtheimia corymbifera,0.5 µg/mL
same,MIC90,Lichtheimia corymbifera,> 8 µg/mL
same,MIC50,Ustilago,0.25 µg/mL
same,MIC90,Ustilago,> 8 µg/mL
same,MIC50,Fusarium solani,> 8 µg/mL
same,MIC90,Fusarium solani,> 8 µg/mL
same,MIC50,Rhizopus arrhizus,2 µg/mL
same,MIC90,Rhizopus arrhizus,> 8 µg/mL
same,MIC50,Aspergillus ustus,0.12 µg/mL
same,MIC90,Aspergillus ustus,> 8 µg/mL
same,MIC50,[6],4 µg/mL
same,MIC90,[6],> 8 µg/mL
same,MIC50,Geotrichum candidum,0.5 µg/mL
same,MIC90,Geotrichum candidum,0.5 µg/mL
same,MIC50,[Candida] inconspicua,0.03 µg/mL
same,MIC90,[Candida] inconspicua,> 8 µg/mL
same,MIC50,Coprinellus domesticus,4 µg/mL
same,MIC90,Coprinellus domesticus,> 8 µg/mL
same,MIC50,Pichia kudriavzevii,0.12 µg/mL
same,MIC90,Pichia kudriavzevii,0.25 µg/mL
